Reference: PMC4220649 (Blood Cancer Journal, 2014)
“Also recorded” adds a separate entry of the source. Where two headings read alike, the source gives them in different places.

System: patients with relapsed/refractory lymphoma
Type: in vivo, human
Conditions: for Drug-related AE: Skin/SC tissue disorders / Drug-related grade ⩾3 AE: Skin/SC tissue disorders: MedDRA SOC
How it was run: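 Open-label phase 1 in patients with relapsed/refractory lymphoma after ⩾2 prior therapies. Dosing started at one patient per level with doubling from 0.125 to 1.0 mg/m2, then followed a 3+3 schema up to 3.11 mg/m2. DLTs were assessed in cycle 1, and AEs were graded by NCI-CTCAE v3.0.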

CC(C)C[C@H](NC(=O)CNC(=O)c1cc(Cl)ccc1Cl)B(O)O [ixazomib]
DLTs in cycle 1 (1.76 mg/m^2 cohort): one grade 4 neutropenia
DLTs in cycle 1 (2.34 mg/m^2 cohort): DLTs occurred in one of six DLT-evaluable patients
DLTs in cycle 1 (3.11 mg/m^2 cohort): two DLTs occurred in four DLT-evaluable patients
Patients who reported DLTs (DLT-evaluable population, 28 patients): Four
MTD (maximum tolerated dose) (IV, days 1, 8 and 15 of 28-day cycles): 2.34 mg/m^2
Drug-related AE: Skin/SC tissue disorders (all doses, Total (n=30)): 8 (27) n (%)
Drug-related grade ⩾3 AE: Skin/SC tissue disorders (all doses, Total (n=30)): 2 (7) n (%)
Drug-related AE: Skin/SC tissue disorders (dose 1.4 mg/m^2 (n=4)): 1 n
Drug-related grade ⩾3 AE: Skin/SC tissue disorders (dose 1.4 mg/m^2 (n=4)): 0 n
Drug-related AE: Skin/SC tissue disorders (dose 1.76 mg/m^2 (n=7)): 2 n
Drug-related grade ⩾3 AE: Skin/SC tissue disorders (dose 1.76 mg/m^2 (n=7)): 0 n
Drug-related AE: Skin/SC tissue disorders (dose 2.34 mg/m^2 (n=10)): 4 n
Drug-related grade ⩾3 AE: Skin/SC tissue disorders (dose 2.34 mg/m^2 (n=10)): 1 n
Drug-related AE: Skin/SC tissue disorders (dose 3.11 mg/m^2 (n=5)): 0 n
Drug-related grade ⩾3 AE: Skin/SC tissue disorders (dose 3.11 mg/m^2 (n=5)): 0 n
Drug-related AE: Skin/SC tissue disorders (dose 0.125–1.0 mg/m^2 (n=4)): 1 n
Drug-related grade ⩾3 AE: Skin/SC tissue disorders (dose 0.125–1.0 mg/m^2 (n=4)): 1 n
Patients with grade ⩾3 neutropenia who required growth factor support (all doses): 2/6
Patients with grade ⩾3 thrombocytopenia who required platelet transfusions (all doses): 0/4
Drug-related AE: Abdominal pain (all doses, Total (n=30)): 5 (17) n (%)
Drug-related AE: Any AE (all doses, Total (n=30)): 30 (100) n (%)
Drug-related AE: Arthralgia (all doses, Total (n=30)): 3 (10) n (%)
Drug-related AE: Chills (all doses, Total (n=30)): 4 (13) n (%)
Drug-related AE: Constipation (all doses, Total (n=30)): 3 (10) n (%)
Drug-related AE: Cough (all doses, Total (n=30)): 4 (13) n (%)
Drug-related AE: Decreased appetite (all doses, Total (n=30)): 6 (20) n (%)
Drug-related AE: Decreased platelet count (all doses, Total (n=30)): 3 (10) n (%)
Drug-related AE: Diarrhea (all doses, Total (n=30)): 10 (33) n (%)
Drug-related AE: Dysgeusia (all doses, Total (n=30)): 4 (13) n (%)
Drug-related AE: Fatigue (all doses, Total (n=30)): 13 (43) n (%)
Drug-related AE: Headache (all doses, Total (n=30)): 6 (20) n (%)
Drug-related AE: Hypokalemia (all doses, Total (n=30)): 4 (13) n (%)
Drug-related AE: Lymphopenia (all doses, Total (n=30)): 4 (13) n (%)
Drug-related AE: Nausea (all doses, Total (n=30)): 8 (27) n (%)
Drug-related AE: Neutropenia (all doses, Total (n=30)): 6 (20) n (%)
Drug-related AE: Oral herpes (all doses, Total (n=30)): 4 (13) n (%)
Drug-related AE: Pain in extremity (all doses, Total (n=30)): 3 (10) n (%)
Drug-related AE: Paresthesia (all doses, Total (n=30)): 3 (10) n (%)
Drug-related AE: Peripheral edema (all doses, Total (n=30)): 4 (13) n (%)
Drug-related AE: Pyrexia (all doses, Total (n=30)): 5 (17) n (%)
Drug-related AE: Thrombocytopenia (all doses, Total (n=30)): 8 (27) n (%)
Drug-related AE: Vomiting (all doses, Total (n=30)): 8 (27) n (%)
Drug-related grade ⩾3 AE: Any grade ⩾3 AE (all doses, Total (n=30)): 14 (47) n (%)
Drug-related grade ⩾3 AE: Dehydration (all doses, Total (n=30)): 2 (7) n (%)
Drug-related grade ⩾3 AE: Diarrhea (all doses, Total (n=30)): 3 (10) n (%)
Drug-related grade ⩾3 AE: Lymphopenia (all doses, Total (n=30)): 2 (7) n (%)
Drug-related grade ⩾3 AE: Neutropenia (all doses, Total (n=30)): 6 (20) n (%)
Drug-related grade ⩾3 AE: Thrombocytopenia (all doses, Total (n=30)): 4 (13) n (%)
AEs of Skin and subcutaneous tissue disorders (MedDRA System Organ Class), patients (all doses, n=30): 27%
Drug-related AE: diarrhea, patients (all doses, n=30): 33%
Drug-related AE: fatigue, patients (all doses, n=30): 43%
Drug-related AE: nausea, patients (all doses, n=30): 27%
Drug-related AE: thrombocytopenia, patients (all doses, n=30): 27%
Drug-related AE: vomiting, patients (all doses, n=30): 27%
Drug-related grade ⩾3 AE: diarrhea, patients (all doses, n=30): 10%
Drug-related grade ⩾3 AE: neutropenia, patients (all doses, n=30): 20%
Drug-related grade ⩾3 AE: thrombocytopenia, patients (all doses, n=30): 13%
Drug-related rash, patients (all doses, n=30): 17%
Grade ⩾3 PN (all doses, n=30): no grade ⩾3 events were reported; also recorded: no patient had grade ⩾3 PN
Patients who experienced serious AEs (all doses, n=30): Eight
Patients with drug-related grade ⩾3 AEs (all doses, n=30): 47%
Discontinuation of ixazomib due to AEs (all doses, n=30, data cut-off 1 March 2013): 10%
Patients with grade ⩾3 AEs (all-cause, all doses, n=30): 73%
Drug-related AE: Abdominal pain (dose 1.4 mg/m^2 (n=4)): 0 n
Drug-related AE: Any AE (dose 1.4 mg/m^2 (n=4)): 4 n
Drug-related AE: Arthralgia (dose 1.4 mg/m^2 (n=4)): 0 n
Drug-related AE: Chills (dose 1.4 mg/m^2 (n=4)): 0 n
Drug-related AE: Constipation (dose 1.4 mg/m^2 (n=4)): 0 n
Drug-related AE: Cough (dose 1.4 mg/m^2 (n=4)): 0 n
Drug-related AE: Decreased appetite (dose 1.4 mg/m^2 (n=4)): 1 n
Drug-related AE: Decreased platelet count (dose 1.4 mg/m^2 (n=4)): 0 n
Drug-related AE: Diarrhea (dose 1.4 mg/m^2 (n=4)): 0 n
Drug-related AE: Dysgeusia (dose 1.4 mg/m^2 (n=4)): 1 n
Drug-related AE: Fatigue (dose 1.4 mg/m^2 (n=4)): 2 n
Drug-related AE: Headache (dose 1.4 mg/m^2 (n=4)): 0 n
Drug-related AE: Hypokalemia (dose 1.4 mg/m^2 (n=4)): 0 n
Drug-related AE: Lymphopenia (dose 1.4 mg/m^2 (n=4)): 1 n
Drug-related AE: Nausea (dose 1.4 mg/m^2 (n=4)): 1 n
Drug-related AE: Neutropenia (dose 1.4 mg/m^2 (n=4)): 1 n
Drug-related AE: Oral herpes (dose 1.4 mg/m^2 (n=4)): 1 n
Drug-related AE: Pain in extremity (dose 1.4 mg/m^2 (n=4)): 0 n
Drug-related AE: Paresthesia (dose 1.4 mg/m^2 (n=4)): 1 n
Drug-related AE: Peripheral edema (dose 1.4 mg/m^2 (n=4)): 0 n
Drug-related AE: Pyrexia (dose 1.4 mg/m^2 (n=4)): 0 n
Drug-related AE: Thrombocytopenia (dose 1.4 mg/m^2 (n=4)): 2 n
Drug-related AE: Vomiting (dose 1.4 mg/m^2 (n=4)): 0 n
Drug-related grade ⩾3 AE: Any grade ⩾3 AE (dose 1.4 mg/m^2 (n=4)): 3 n
Drug-related grade ⩾3 AE: Dehydration (dose 1.4 mg/m^2 (n=4)): 0 n
Drug-related grade ⩾3 AE: Diarrhea (dose 1.4 mg/m^2 (n=4)): 0 n
Drug-related grade ⩾3 AE: Lymphopenia (dose 1.4 mg/m^2 (n=4)): 0 n
Drug-related grade ⩾3 AE: Neutropenia (dose 1.4 mg/m^2 (n=4)): 1 n
Drug-related grade ⩾3 AE: Thrombocytopenia (dose 1.4 mg/m^2 (n=4)): 1 n
Drug-related AE: Abdominal pain (dose 1.76 mg/m^2 (n=7)): 1 n
Drug-related AE: Any AE (dose 1.76 mg/m^2 (n=7)): 7 n
Drug-related AE: Arthralgia (dose 1.76 mg/m^2 (n=7)): 0 n
Drug-related AE: Chills (dose 1.76 mg/m^2 (n=7)): 2 n
Drug-related AE: Constipation (dose 1.76 mg/m^2 (n=7)): 0 n
Drug-related AE: Cough (dose 1.76 mg/m^2 (n=7)): 2 n
Drug-related AE: Decreased appetite (dose 1.76 mg/m^2 (n=7)): 1 n
Drug-related AE: Decreased platelet count (dose 1.76 mg/m^2 (n=7)): 1 n
Drug-related AE: Diarrhea (dose 1.76 mg/m^2 (n=7)): 3 n
Drug-related AE: Dysgeusia (dose 1.76 mg/m^2 (n=7)): 2 n
Drug-related AE: Fatigue (dose 1.76 mg/m^2 (n=7)): 4 n
Drug-related AE: Headache (dose 1.76 mg/m^2 (n=7)): 2 n
Drug-related AE: Hypokalemia (dose 1.76 mg/m^2 (n=7)): 1 n
Drug-related AE: Lymphopenia (dose 1.76 mg/m^2 (n=7)): 0 n
Drug-related AE: Nausea (dose 1.76 mg/m^2 (n=7)): 3 n
Drug-related AE: Neutropenia (dose 1.76 mg/m^2 (n=7)): 1 n
Drug-related AE: Oral herpes (dose 1.76 mg/m^2 (n=7)): 1 n
Drug-related AE: Pain in extremity (dose 1.76 mg/m^2 (n=7)): 0 n
